PubChem BioAssay AID624068 (Broad Institute, 2012)
Results filed as inconclusive are left out.

System: S. cerevisiae W303 JC-1 mitochondrial potential, flow cytometry
Experiment: mitochondrial membrane depolarization in S. cerevisiae W303, mechanism study for C. glabrata antifungal project, flow cytometry, single point, dry powder (AID 624068)
Details: at 1 µM; stronger effect = higher value
How it was run: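 Assay system – Saccharomyces cerevisiae W303-1a yeast cells · Measured by – JC-1 flow cytometry, 488 nm excitation · Buffer or medium – SD-CSM growth medium containing 2% glucose · Timing – 90 min 30 °C pre-growth, 4 h compound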

CCOC(=O)N1C(=O)C2(CCCCC2)N(c2ccc(C)cc2)C1=S
mitochondrial depolarization score: 27.8
